The record followed here is ChEMBL document CHEMBL4130555, “Heterodimeric Diterpenoids Isolated from Euphorbia ebracteolata Roots and Their Inhibitory Effects on α-Glucosidase” (J Nat Prod, 2017).

The nature of experiment [1]: Inhibition of acetyltransferase activity of Mycobacterium tuberculosis H37Rv GlmU expressed in Escherichia coli BL21(DE3) using acetylcoA as substrate after 30 mins.
The subject of another experiment is BGC-823. The experiment can be described thus: Cytotoxicity against human BGC823 cells by MTT assay. The class given is functional, cell-based.
In another experiment the test system is Bel-7402. The experiment can be described thus: Cytotoxicity against human Bel7402 cells by MTT assay. The format is functional, cell-based.
Experiment [2] in a line: Inhibition of baker's yeast alpha-glucosidase using p-nitrophenyl-alpha-D-glucopyranoside as substrate preincubated for 0.5 hrs followed by substrate addition measured for 0.5 hrs. Set-up: species or system Saccharomyces cerevisiae. An outline of the steps: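 Enzyme activity measured with p-NPG as substrate, acarbose run alongside as positive control; procedure follows a previously published protocol.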

The test system of another experiment is HCT-8. As to the kind of experiment: Cytotoxicity against human HCT8 cells by MTT assay. The class given is functional, cell-based. (Formazan colour is commonly taken as a measure of viable cells.)
In the next experiment the test system is A2780. The experiment can be described thus: Cytotoxicity against human A2780 cells by MTT assay. The class given is functional, cell-based.
For the next experiment, the system named is A549. The experiment can be described thus: Cytotoxicity against human A549 cells by MTT assay. The format is functional, cell-based.
The nature of experiment [3]: Non-competitive inhibition of baker's yeast alpha-glucosidase using p-nitrophenyl alpha-D-glucopyranoside as substrate preincubated for 0.5 hrs followed by substrate addition measured for 0.5 hrs by Lineweaver-Burk plot analysis. Set-up: species or system Saccharomyces cerevisiae.

A word on the IC50: it is the point on the concentration scale where inhibition reaches its midpoint. The low end stands for inhibition by little substance, the high end for a need for much substance. What is called Ki is a dissociation constant, usually derived from enzyme kinetics or from competition with a known ligand. A low value points to tighter binding.

In the case of `C=C[C@@]1(C)CC[C@]2(C)c3cc4c(c(C)c3CC[C@H]2C1)O[C@@H]1C2=C(C)C(=O)O[C@@]2(O4)[C@H](O)[C@H]2[C@]3(C)CCCC(C)(C)[C@H]3CC[C@@]12O`, the IC50 in experiment [1] is 41.9 µM; in the experiment on BGC-823 it was > 100 µM; in the experiment with Bel-7402 it was > 100 µM; in experiment [2], 50.4 µM; in the experiment on HCT-8, > 100 µM; in the experiment with A2780, > 100 µM. In addition, the IC50 in the experiment on A549 is > 100 µM.
Regarding `C=C[C@@]1(C)CC[C@]2(C)c3cc(O[C@@]45OC(=O)C(C)=C4[C@H]4O[C@]46CC[C@@H]4C(C)(C)CCC[C@@]4(C)[C@@H]6[C@H]5O)c(O)c(C)c3CC[C@H]2C1`, the IC50 in experiment [1] was > 100 µM; in the experiment on BGC-823, > 100 µM; in the experiment on Bel-7402, > 100 µM; in experiment [2] it was 7.94 µM; in the experiment on HCT-8 it was > 100 µM; in the experiment with A2780, > 100 µM. Further, the IC50 in the experiment with A549 is > 100 µM. For the same compound, in experiment [3], the Ki is 10.8 µM.
In experiment [2], `C[C@H]1O[C@H](O[C@H]2[C@H](O)[C@@H](O)[C@@H](O[C@H]3[C@H](O)[C@@H](O)C(O)O[C@@H]3CO)O[C@@H]2CO)[C@H](O)[C@@H](O)[C@@H]1N[C@H]1C=C(CO)[C@@H](O)[C@H](O)[C@H]1O` (stereo partly specified) [ACARBOSE] came in with a half-inhibitory concentration (IC50) of 579 µM.
